Laboratory results: ChEMBL document CHEMBL1142277, “Toward a structure-based model of salvinorin A recognition of the kappa-opioid receptor” (J Med Chem, 2008)

What was measured:
Type in all cases: cell-based
[1] = biological target: Mu-type opioid receptor (Rattus norvegicus, UniProt P33535); assay: Displacement of [3H]diprenorphine from rat mu opioid receptor expressed in HEK293 cells
How it was run: (§1)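 Whole-cell binding: HEK-293 cells transiently transfected (calcium phosphate, 10–20 µg pcDNA) with wild-type, point-mutant or chimeric receptor, harvested 48–72 h later, washed and resuspended in 25 mM HEPES pH 7.4. Incubated with [3H]-diprenorphine, room temperature, 90 min. Separation by filtration on PEI-presoaked GF/C filters, scintillation counting. Nonspecific binding with 100 µM naloxone, norBNI or salvinorin A. Triplicates, nonlinear regression.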

[2] = Displacement of [3H]diprenorphine from chimeric rat mu opioid receptor (1-150)/kappa opioid receptor (142-227)/mu opioid receptor (234-398) expressed in HEK293 cells; how it was run: as §1
[3] = biological target: Kappa-type opioid receptor (Rattus norvegicus, UniProt P34975); assay: Displacement of [3H]diprenorphine from rat kappa opioid receptor expressed in HEK293 cells; how it was run: as §1
Sequence of Kappa-type opioid receptor (Rattus norvegicus, UniProt P34975) (P34975 whole entry): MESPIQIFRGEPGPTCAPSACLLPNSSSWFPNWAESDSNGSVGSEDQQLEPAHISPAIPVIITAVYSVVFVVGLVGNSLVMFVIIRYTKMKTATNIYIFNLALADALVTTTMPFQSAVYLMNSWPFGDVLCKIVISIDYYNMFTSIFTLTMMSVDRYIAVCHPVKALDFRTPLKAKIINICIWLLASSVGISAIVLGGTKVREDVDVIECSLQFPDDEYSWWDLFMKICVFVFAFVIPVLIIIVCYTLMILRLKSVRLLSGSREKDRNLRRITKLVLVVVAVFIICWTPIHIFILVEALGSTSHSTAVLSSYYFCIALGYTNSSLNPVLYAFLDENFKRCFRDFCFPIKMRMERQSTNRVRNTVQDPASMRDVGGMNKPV

[4] = Displacement of [3H]diprenorphine from chimeric rat kappa opioid receptor (1-227)/mouse delta opioid receptor (215-372) expressed in HEK293 cells; how it was run: as §1
[5] = Displacement of [3H]diprenorphine from chimeric rat kappa opioid receptor (1-227)/mu opioid receptor (234-398) expressed in HEK293 cells; how it was run: as §1
[6] = Displacement of [3H]diprenorphine from chimeric rat mu opioid receptor (1-150)/kappa opioid receptor (142-380) expressed in HEK293 cells; how it was run: as §1
[7] = Displacement of [3H]diprenorphine from chimeric rat kappa opioid receptor (1-141)/mu opioid receptor (151-233)/kappa opioid receptor (228-380) expressed in HEK293 cells; how it was run: as §1
[8] = biological target: Kappa-type opioid receptor (Rattus norvegicus, UniProt P34975, Y313A); assay: Displacement of [3H]diprenorphine from rat kappa opioid receptor Y313A mutant expressed in HEK293 cells; how it was run: as §1
Sequence of Kappa-type opioid receptor (Rattus norvegicus, UniProt P34975, Y313A) (P34975 whole entry Y313A): as the sequence (P34975 whole entry) above, with Y313A counted along it

[9] = Displacement of [3H]diprenorphine from chimeric rat kappa opioid receptor (1-141)/mouse delta opioid receptor (132-372) expressed in HEK293 cells; how it was run: as §1
[10] = biological target: Mu-type opioid receptor (Rattus norvegicus, UniProt P33535, W318A); assay: Displacement of [3H]diprenorphine from rat mu opioid receptor W318A mutant expressed in HEK293 cells; how it was run: as §1
Sequence of Mu-type opioid receptor (Rattus norvegicus, UniProt P33535, W318A) (P33535 whole entry W318A): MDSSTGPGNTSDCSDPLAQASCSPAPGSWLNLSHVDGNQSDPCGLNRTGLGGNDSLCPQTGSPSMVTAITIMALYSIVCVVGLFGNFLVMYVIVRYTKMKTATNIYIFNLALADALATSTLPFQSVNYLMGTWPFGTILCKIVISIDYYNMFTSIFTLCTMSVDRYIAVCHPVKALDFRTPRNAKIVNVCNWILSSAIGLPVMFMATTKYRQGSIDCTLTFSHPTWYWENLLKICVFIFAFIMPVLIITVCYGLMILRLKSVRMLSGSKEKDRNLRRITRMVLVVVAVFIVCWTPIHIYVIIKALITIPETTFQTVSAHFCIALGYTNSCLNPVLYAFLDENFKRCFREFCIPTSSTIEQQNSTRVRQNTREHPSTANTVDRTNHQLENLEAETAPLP

[11] = Displacement of [3H]diprenorphine from chimeric rat kappa opioid receptor (1-141)/mu opioid receptor (151-398) expressed in HEK293 cells; how it was run: as §1
[12] = Displacement of [3H]diprenorphine from chimeric rat mu opioid receptor (1-233)/kappa opioid receptor (228-380) expressed in HEK293 cells; how it was run: as §1

Sequence of Mu-type opioid receptor (Rattus norvegicus, UniProt P33535) (P33535 whole entry): as the sequence (P33535 whole entry W318A) above, with A318W counted along it

## COC(=O)[C@@H]1C[C@H](C(=O)c2ccccc2)C(=O)[C@H]2[C@@]1(C)CC[C@H]1C(=O)O[C@H](c3ccoc3)C[C@]21C
[1]
  Ki: 245 nM
[2]
  Ki: 615 nM
[3]
  Ki: 1380 nM
[4]
  Ki: 450 nM
[5]
  Ki: 9400 nM
[6]
  Ki: 4110 nM
[7]
  Ki: 8320 nM
[8]
  Ki: 3870 nM
[9]
  Ki: > 10000 nM
[10]
  Ki: 426 nM
[11]
  Ki: 1610 nM
[12]
  Ki: 2310 nM

## COC(=O)[C@@H]1C[C@H](OC(C)=O)C(=O)[C@H]2[C@@]1(C)CC[C@H]1C(=O)O[C@H](c3ccoc3)C[C@]21C [SALVINORIN A]
[2]
  Ki: 458 nM
[7]
  Ki: 522 nM
